In PubChem BioAssay AID809 (SRMLSC, 2007):
pEC50: −log10 of the molar value. Calls of active or inactive are those of the source.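 How the source made its calls: active means EC50 for reversing nicotinamide-shortened yeast lifespan at or below a set limit; inactive means EC50 above that limit.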

tested on: S. cerevisiae DeaD BB579, nicotinamide rescue growth, OD615 48 h; experiment: rescue of nicotinamide-suppressed growth of yeast BB579, dose response, yeast lifespan extension project, S. cerevisiae (AID 809)
Procedure, shortened: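 Assay system: Saccharomyces cerevisiae DeaD strain BB579, log-phase cells; Medium: CSMM-D glucose restrictive medium; Dosing: compounds from 0.078 to 10 µM final, 0.5% DMSO; Times: 4 h pre-incubation, 48 h exposure at 30 °C; Technique: optical density at 615 nm (absorbance); Evaluation: culture saturation density reflecting mother-cell replicative lifespan.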

| Compound | pEC50 | EC50 |
| --- | --- | --- |
| COc1ccc(CN2C(=O)/C(=C/c3ccncc3)SC2=S)cc1 | 5.22 | – |
| Cc1ccc(S(=O)(=O)C(C#N)c2nc3ccccc3nc2N2CCCC2)cc1 (stereo not given) | – | > 10 µM (inactive) |
| CC(c1ccco1)N(C(=O)c1ccccc1NS(=O)(=O)c1cc([N+](=O)[O-])ccc1Cl)c1ccccn1 (stereo not given) | 5.04 | – |
| C/C(=N\NC(=O)c1ccccc1O)c1c(O)cc(C)oc1=O | 5.54 | – |
| O=c1c(-c2ccc(Cl)cc2)[n+]([O-])c2ccccc2n1OCc1ccccn1 | – | > 10 µM (inactive) |
| O=CN(/C=C1\Sc2ccccc2C1=O)Cc1ccccc1 | 5.24 | – |
| COC(=O)c1sc2ncn(-n3c(C)ccc3C)c(=O)c2c1C | – | > 10 µM (inactive) |
| O=C(CSc1nc2ccccc2o1)c1cc2ccccc2oc1=O | – | > 10 µM (inactive) |
| O=C(CS(=O)c1ccc(C(F)(F)F)cc1[N+](=O)[O-])Oc1ccccc1 (stereo not given) | 5.28 | – |
| N=c1c2c(-c3ccccc3)c(-c3ccccc3)n(Cc3ccco3)c2ncn1CCCn1ccnc1 | 5.01 | – |
| COc1ccc(C2CC23N=C(c2ccccc2)OC3=O)cc1 (stereo not given) | – | > 10 µM (inactive) |
| O=S1(=O)C=C(Sc2nc3ccccc3s2)c2ccccc21 | – | > 10 µM (inactive) |
| C/C(=N\NC(=O)c1cccc(Cl)c1)C1C(=O)c2ccccc2C1=O | – | > 10 µM (inactive) |
| O=C(/C=C(\O)c1ccc(Cl)cc1)C(=O)NNC(=O)C(O)(c1ccccc1)c1ccccc1 | 5.56 | – |
| O=C(/C=C/c1ccccc1)Nc1ncn[nH]1 | – | > 10 µM (inactive) |
| O=c1c2c3c(sc2ncn1/N=C/c1ccc([N+](=O)[O-])o1)CCCC3 | – | > 10 µM (inactive) |
| Cc1ccc(/C=C2/C(=O)NC(=O)N(CCc3ccc(F)cc3)C2=O)o1 | – | > 10 µM (inactive) |
| C=CCn1c(-c2ccc(OC)cc2)csc1=Nc1c(C)n(C)n(-c2ccccc2)c1=O | – | > 10 µM (inactive) |
| CCC(=O)Nc1ccccc1Sc1ncnc2scc(-c3ccccc3)c12 | – | > 10 µM (inactive) |
| COCCN(CCOC)S(=O)(=O)c1ccc(C(=O)Nc2sc3c(c2C(N)=O)CCCCC3)cc1 | – | > 10 µM (inactive) |
| CCOC(=O)/C(=C/c1ccc(OC(=O)c2ccccc2)cc1)C(C)=O | 5.30 | – |
| CCn1c(=O)c2ccccc2n2c(SCC(=O)N3CCCc4ccccc43)nnc12 | – | > 10 µM (inactive) |
| COn1c(SC2CCCCC2)nc2ccccc2c1=O | 5.94 | – |
| CN(C)C1(c2nnnn2CCOC(=O)Nc2ccc(Cl)cc2)CCCCC1 | – | > 10 µM (inactive) |
| CN1CCN(CC(=O)Nc2ccc(Cl)cc2Cl)CC1 | – | > 10 µM (inactive) |
| CCc1nnc(NC(=O)c2cccc(S(=O)(=O)N(C)c3ccccc3)c2)s1 | – | > 10 µM (inactive) |
| Cc1ccc(NC(=O)Nc2nc(-c3ccc(C)s3)cs2)cc1 | – | > 10 µM (inactive) |

| Compound | pEC50 | EC50 |
| --- | --- | --- |
| CCCn1c(SCC(=O)c2ccc3c(c2)NC(=O)CO3)nc2ccccc21 | – | > 10 µM (inactive) |
| C=C(C(=O)c1ccccc1)C(C)C(=C)C(=O)c1ccccc1 | 5.34 | – |
| CN1C(=O)C(Cl)(Cl)C(=O)c2ccccc21 | – | > 10 µM (inactive) |
| CC(C)(C)C(=O)Cn1c(=N)n(Cc2ccccc2)c2ccccc21 | 5.03 | – |
| O=c1c2ccccc2nc(-c2cccc(Cl)c2)n1O | > 7.11 | – |
| CCn1c(/C=N/c2nc3ccccc3n2C)nc2ccccc21 | – | > 10 µM (inactive) |
| CCOc1ccc(/C=C2/C(=O)NC(=O)N(CCc3ccc(F)cc3)C2=O)cc1 | – | > 10 µM (inactive) |
| C=C(CC)C(=O)c1ccc(OCC(=O)O)c(Cl)c1Cl | 5.15 | – |
| O=Cc1cccn1-c1sc2c(c1C(=O)O)CCCC2 | – | > 10 µM (inactive) |
| Cc1ccc(/C=C/C(=O)C2C(=O)c3ccccc3C2=O)cc1 | 5.07 | – |
| Cc1ccc(-c2nc3ccc(Cl)cc3n2OC(=O)N(C)C)cc1 | – | > 10 µM (inactive) |
| O=C(N/N=C/c1cccc(F)c1)c1c(O)c2ccccc2[nH]c1=O | 5.49 | – |
| O=C(CCl)N1c2ccccc2OCC1c1ccccc1 (stereo not given) | 5.01 | – |
| Cc1nc2ccccc2n1-c1ccccc1 | – | > 10 µM (inactive) |
| COc1cc(OC)cc(-c2nc3ccccc3c(=O)n2OC(=O)c2ccc(Br)cc2)c1 | 5.21 | – |
| Cc1cc(NS(=O)(=O)c2ccc(CC(C)C)cc2)no1 | 5.20 | – |
| O=c1cc(-c2ccccc2Cl)oc2ccc([N+](=O)[O-])c(O)c12 | 5.13 | – |
| Cc1cc(N2C(=O)CC(Cc3ccccc3)C2=O)no1 (stereo not given) | – | > 10 µM (inactive) |
| CC1CCc2cc(F)cc3c(O)c(C(=O)NCc4ccco4)c(=O)n1c23 (stereo not given) | – | > 10 µM (inactive) |
| CCOc1ccccc1/C=c1\sc2ncnn2c1=O | 5.14 | – |
| CS(=O)(=O)c1nc(-c2cccs2)cc(C(F)(F)F)n1 | 5.41 | – |
| CNC(=S)NC1CC2CCCC(C1)N2Cc1ccco1 (stereo not given) | – | > 10 µM (inactive) |
| Cc1ccc(C(=O)C2C(=O)c3ccccc3C2=O)cc1 | 5.43 | – |
| COc1ccc(O)c(C(=O)c2cc(C#N)c(=O)n(CC3CCCO3)c2)c1 (stereo not given) | 5.09 | – |
| CC1CCCCN1C(=S)Nc1ccc2nc3n(c(=O)c2c1)CCCCC3 (stereo not given) | 5.06 | – |
| CCN(CC)Cc1c(O)c(Cl)cc2c(C)c(C)c(=O)oc12 | – | > 10 µM (inactive) |
| CC(C)c1noc2ncc(C(=O)c3cc(Cl)cc(Cl)c3O)cc12 | – | > 10 µM (inactive) |

| Compound | pEC50 | EC50 |
| --- | --- | --- |
| Cn1nnnc1SCCNCC#Cc1ccccc1 | – | > 10 µM (inactive) |
| COc1ccc(NCc2nc3ccccc3n2CCOc2ccccc2)cc1 | 5.28 | – |
| CC(C)(C)C1CCc2[nH]nc(C(=O)O)c2C1 (stereo not given) | 5.92 | – |
| O=c1[nH]c2ccccc2nc1C(Cl)c1ccccc1 (stereo not given) | 5.01 | – |
| CCOC(=O)C1CCN(C(c2cc3ccc(C)c(C)c3[nH]c2=O)c2nnnn2C2CCCCC2)CC1 (stereo not given) | – | > 10 µM (inactive) |
| N#Cc1ccc(-c2ccc(OCC(=O)NCCc3ccccc3)cc2)cc1 | – | > 10 µM (inactive) |
| O=C1C=CCC(/C=C/c2ccccc2)O1 (stereo not given) | – | > 10 µM (inactive) |
| CCNCCNC(=O)c1c(O)c2cccc3c2n(c1=O)CCC3 | 5.20 | – |
| COc1ccc(CCN2C(=O)C(O)=C(C(=O)c3ccco3)C2c2cccs2)cc1OC (stereo not given) | 5.05 | – |
| CC(=C1C(=O)c2ccccc2C1=O)N1CCN(C/C=C/c2ccccc2)CC1 | – | > 10 µM (inactive) |
| O=C(NCCc1ccccn1)C(F)(F)C(F)(F)C(F)(F)C(F)(F)C(F)(F)C(F)(F)C(F)(F)C(F)F | – | > 10 µM (inactive) |
| O=[N+]([O-])c1cc2oc3c(c2c(C=NCc2ccccc2)c1O)CCCC3 | 5.59 | – |
| CCc1c(C)c(C#N)c2nc3ccccc3n2c1Cl | – | > 10 µM (inactive) |
| CN(C)c1ccc(S(=O)(=O)c2ccc(Cl)cc2)cc1 | – | > 10 µM (inactive) |
| COc1ccc(-c2noc(CSc3nnc(-c4ccncc4)n3-c3ccc(F)cc3)n2)cc1OC | – | > 10 µM (inactive) |
| CC(C)c1nnc(NC(=O)c2c(O)c3cccc4c3n(c2=O)CCC4)s1 | 5.37 | – |
| Cc1ccc2nc(N3C(=O)C(O)=C(C(=O)c4ccco4)C3c3cccs3)sc2c1 (stereo not given) | 5.18 | – |
| c1ccc(-c2cc(N3CCOCC3)nc3ccccc23)cc1 | – | > 10 µM (inactive) |
| COC(=O)C1=C(C(=O)OC)C(c2ccccc2O)c2sc(=O)[nH]c2S1 (stereo not given) | 5.27 | – |
| CN1CCN(C(=S)Nc2cc([N+](=O)[O-])ccc2Cl)CC1 | – | > 10 µM (inactive) |
| CCOC(=O)c1c(NC(=O)C2C3C=CC(C3)C2C(=O)O)sc2c1CCC(CC)C2 (stereo not given) | – | > 10 µM (inactive) |
| COc1ccc(/C=C(/C(=O)c2ccc(Cl)cc2Cl)n2cncn2)cc1 | 5.07 | – |
| CCC(=O)N1CCN(CCN=CC2=C(O)CC(c3cccs3)CC2=O)CC1 (stereo not given) | 5.00 | – |
| CCCCOC(=O)CSc1nc2c(c(=O)[nH]c(=O)n2C)n1C/C=C(\C)Cl | – | > 10 µM (inactive) |
| COC(=O)C(=O)/C=C(\O)c1ccc(C)cc1 | 5.23 | – |
| Cc1cc(C)n2cc(CSc3nnc(N)s3)nc2n1 | – | > 10 µM (inactive) |
| COC(=O)C1=C(C(=O)OC)SC(=C2C(=S)C(C)(C)N(C(=O)C(C)C)c3ccccc32)S1 | – | > 10 µM (inactive) |

| Compound | pEC50 | EC50 |
| --- | --- | --- |
| CCOC(=O)CS(=O)(=O)c1nc(-c2ccc(F)cc2)cc(C(F)(F)F)n1 | 5.24 | – |
| CCOC(=O)/C(=C\c1cn(C)c2ccccc12)[N+](=O)[O-] | 5.51 | – |
| CCn1c(=O)c2c(O)cc(=O)oc2c2ccccc21 | > 7.11 | – |
| O=C(CCl)c1ccc(Cc2ncc(C(F)(F)F)cc2Cl)s1 | 5.42 | – |
| Nc1sc(-c2ccccc2)cc1C(=O)O | – | > 10 µM (inactive) |
| Cc1cc(C2C(C#N)=C(N)Oc3n[nH]c(C)c32)c(C)s1 (stereo not given) | – | > 10 µM (inactive) |
| O=C(Nc1nccs1)c1ccc2c(=O)n3c(nc2c1)CCCCC3 | 5.11 | – |
| CCCCn1c(=O)c2c(O)cc(=O)oc2c2ccccc21 | 5.23 | – |
| O=C(Nc1ccc(Br)cn1)c1cccc(-c2cc3ccccc3oc2=O)c1 | – | > 10 µM (inactive) |
| C=C(C(=O)c1ccccc1)C(CC(=O)c1ccccc1)c1ccccc1 (stereo not given) | 5.09 | – |
| CCCc1nc2c(c(=O)c3ccccc3n2C)c(=O)n1C1CCCCCC1 | – | > 10 µM (inactive) |
| COc1ccc(CNC(=O)c2c(O)c3cccc4c3n(c2=O)CCC4)cc1 | – | > 10 µM (inactive) |
| CCCC(=O)Nc1ccccc1Sc1ncnc2scc(-c3ccccc3)c12 | – | > 10 µM (inactive) |
| CCc1ccc(CC2S/C(=C(\C#N)C(C)=O)NC2=O)cc1 (stereo not given) | – | > 10 µM (inactive) |
| CC(=O)Oc1ccc(N(C(C)=O)S(=O)(=O)c2ccc(C)c([N+](=O)[O-])c2)cc1 | – | > 10 µM (inactive) |
| COc1ccc(N(C(=O)C(C)C)S(=O)(=O)c2ccc(Cl)cc2)cc1 | – | > 10 µM (inactive) |
| CC1(C)Oc2ccccc2OC1(O)c1ccc2ccccc2n1 (stereo not given) | – | > 10 µM (inactive) |
| Cc1ccc(Oc2nc3ccccc3n3c(C)nnc23)c(C)c1 | – | > 10 µM (inactive) |
| COc1cc(/C=c2\sc3nc(-c4ccncc4)nn3c2=O)ccc1OC(C)=O | – | > 10 µM (inactive) |
| O=C(NCc1cccnc1)c1ccc(S(=O)(=O)N2CCCCC2)cc1 | – | > 10 µM (inactive) |
| C/C=C/Cn1c(N2CCCCCC2)nc2c1c(=O)[nH]c(=O)n2C | – | > 10 µM (inactive) |
| Oc1ccc2ccccc2c1C=Nc1ccccc1-c1nc2ccccc2[nH]1 | – | > 10 µM (inactive) |
| O=C(CCC1CCCC1)c1c(O)c2ccccc2oc1=O | – | > 10 µM (inactive) |
| O=C1CC(c2ccccc2)CC(O)=C1C=NCCN1CCOCC1 (stereo not given) | 5.19 | – |
